The T/C is the ratio of treated to control. As usually defined, the logP is the decadic logarithm of the partition coefficient of the neutral form, usually between octanol and water. Read a high logP as a more lipophilic compound.

Where “and” joins values, the source holds several entries; their conditions need not be identical. Equal entries are not always repeated.

In data set [1] the test system is L1210. Briefly: Maximum % T/C against L-1210 leukemia cells in mice. The data set is classed as functional, Mus musculus. An outline of the steps: (§1)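 L-1210 leukemia in mice, run by the standard NCI protocol with one dose on day 1. % T/C is based on survival. Repeated assays are reported as both values.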
Data set [2] deals with B16. Put plainly: (§2) Median survival time (% T/C) after ip administration in B-16 melanoma in mice (dose mg/kg/day). Type of data set: functional. An outline of the steps: (§3)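 B-16 melanoma in mice, run by the standard NCI protocol. Drug given ip on days 1, 4 and 7, ten mice per dose. Read-outs were median survival time as % T/C of controls and average body-weight change in g.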

Data set [3] is described as follows: Therapeutic ratio as optimal dose/minimal effective dose. Type of data set: ADME. The note with it: mouse, p388; read-out: TR.
The test system of data set [4] is B16. Briefly: Tumor free survivors on 45th day after ip administration in B-16 melanoma in mice (dose mg/kg/day); 0.
Data set [5] deals with P388. Put plainly: Optimal dose required for antitumor activity against P-388 murine leukemia cells in mice. Type of data set: functional, Mus musculus. An outline of the steps: (§4)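 P-388 ascites leukemia, 10⁶ cells implanted ip in female CDF₁ mice. Six mice per dose, with 10 saline-injected controls. A six-mouse mitomycin C group was run at each dose in the same experiment. % T/C = median survival time treated/control × 100 at the optimal dose. MED is the lowest dose giving T/C ≥ 125.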

In data set [6] the test system is B16. The data set is described as §2. Type of data set: functional. The essentials: as §3
This is another data set of the same source.

In data set [7] the test system is B16. Put plainly: Tumor free survivors on 45th day after ip administration of in B-16 melanoma in mice (dose mg/kg/day); 0.
In data set [8] the test system is P388. Put plainly: Leukopenia % change in WBC at optimal dose on 3rd day. Type of data set: functional, Mus musculus.
Data set [9] relates to L1210. Briefly: Minimum effective dose required for antitumor activity against L-1210 leukemia cells in mice. Type of data set: functional. As to conditions: Mus musculus, read-out: MED. An outline of the steps:
as §1

Data set [10] relates to B16. Briefly: Average weight change after ip administration inB-16 melanoma in mice (dose mg/kg/day). Type of data set: functional, Mus musculus. The essentials:
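Mice bearing B-16 melanoma were tested under the standard NCI protocol at Arthur D. Little. Compound was injected ip on days 1, 4 and 7, with ten mice per dose. Average body-weight change is reported in g. Alongside it, median survival time was given as % T/C and cures as tumor-free survivors on day 45.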

For data set [11], the system named is L1210. Put plainly: Optimal dose required for antitumor activity L-1210 leukemia cells in mice. The data set is classed as functional, Mus musculus. An outline of the steps:
as §1

The subject of data set [12] is B16. Briefly: Average weight change after ip administration of in B-16 melanoma in mice (dose mg/kg/day). The data set is classed as functional, Mus musculus. An outline of the steps: as §3
In data set [13] the test system is P388. Put plainly: Maximum % T/C against P-388 murine leukemia cells in mice. Type of data set: functional, Mus musculus. The essentials:
as §4

For data set [14], the system named is B16. Put plainly: (§5) Average weight change after ip administration in B-16 melanoma in mice (dose mg/kg/day). Type of data set: functional, Mus musculus. An outline of the steps:
as §3

The test system of data set [15] is B16. Described as §5. Type of data set: functional, Mus musculus. An outline of the steps:
as §3
The source holds these as a separate data set.

The test system of data set [16] is P388. Put plainly: Minimum effective dose required for antitumor activity against P-388 murine leukemia cells. As to conditions: Mus musculus, read-out: MED. The data set is classed as functional. The essentials:
as §4

Data set [17] has as its system B16. Described as §2. The data set is classed as functional, Mus musculus. The essentials:
as §3

For data set [18], the system named is B16. The description is as §2. Type of data set: functional, Mus musculus. The essentials: as §3
This is another data set of the same source.

Data set [19] is described as follows: Partition coefficient (logP). The note with it: octanol/water. Type of data set: physicochemical.
The test system of data set [20] is P388. Put plainly: Maximum % T/C with mitomycin C against P-388 murine leukemia cells in mice. The data set is classed as functional, Mus musculus. The essentials: as §4

Take `CO[C@@]12[C@H](COC(N)=O)C3=C(C(=O)C(C)=C(N)C3=O)N1C[C@@H]1N[C@@H]12` [MITOMYCIN]: the T/C in data set [1] was 124%; in [2] it was 190%; in data set [6] it was 160% and 127%; in [13] it was 161%. For the same molecule, the selectivity ratio in [3] came out at 16. The Cures in data set [4] and in data set [7] was 0 each time. The results for the Dose in data set [5] and in data set [11] were 3.2 mg/kg and 3 mg/kg, respectively. In [8], the “Change in WBC” value is -42%. Moreover, in [9], the minimal effective dose worked out at 3 mg/kg. Further, the Average weight change in data set [10] is -0.7 g; in [12], -2.2 g; in data set [14], -1.1 g.

For the molecule `COC12[C@@H]3N[C@@H]3CN1C1=C(C(=O)/C(=N/CCS)C(C)=C1O)[C@@H]2COC(N)=O` (stereo partly drawn), the Average weight change in data set [15] and in data set [14] was -0.5 g each time. Besides, the T/C in data set [1] is on record as 168%; in data set [17], 190%; in data set [18], 218%; in [13], 313%; in data set [20], 181%. For the same molecule, the selectivity ratio in data set [3] turned out to be 64. Also, the results for the minimal effective dose in [16] and in data set [9] were 0.2 mg/kg and 1.6 mg/kg, respectively. Also, the Dose came to 12.8 mg/kg in [5] and 9.6 mg/kg in data set [11]. Besides, in [8], the “Change in WBC” value is -35%. For the same molecule, the logP in [19] was determined as 0.63.

These data come from ChEMBL document CHEMBL1122307, “Mitomycin C and porfiromycin analogues with substituted ethylamines at position 7” (J Med Chem, 1983).
